Reference: paper PMC7203960 (ACS Omega, 2020)

Experiments:
[1] = CellTiter-Glo luminescent cell viability assay, non-cancerous cell line MRC5; assay type: cell-based; conditions: human, MRC5 cells (non-cancerous cell line)
Summary of the method: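 Test compounds were made up as 100 mM DMSO stocks and diluted to 0.1 mM in sterile PBS. Cells were seeded at 1500 cells/well in 384-well plates and held 24 h before 72 h exposure. Viability was read by CellTiter-Glo luminescence on a microplate reader.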

AsPC1 = assay: CellTiter-Glo luminescent cell viability assay, AsPC1; assay type: cell-based; conditions: Homo sapiens, ASPC1, 72 h, read-out: IC50 AsPC1
Summary of the method: (§1)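 AsPC1 and SW1990 human pancreatic cancer cells were obtained from ATCC and grown in RPMI with FBS, penicillin 100 IU/mL and streptomycin 100 μg/mL at 37 °C in 5% CO2. Compounds were made up as 100 mM DMSO stocks and diluted to 0.1 mM in sterile PBS. Cells were seeded at 1500 cells/well, held 24 h, then treated 72 h. Viability was read by CellTiter-Glo luminescence, in triplicate.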

SW1990 = assay: CellTiter-Glo luminescent cell viability assay, SW1990; assay type: cell-based; conditions: Homo sapiens, SW1990, 72 h, read-out: IC50 SW1990
Summary of the method: as §1

[2] = Radical scavenging activity by DPPH method
Summary of the method: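 DPPH (1.6 mg in 50 mL DMSO), 1.5 mL, was mixed with 1.5 mL of test compound at 100 μg/mL. The mixture stood 45 min at ambient temperature in the dark, then absorbance was read at 517 nm. Blank DPPH solution served as control. Scavenging % was computed from control and sample absorbances, in triplicate.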

| Structure (SMILES) | IC50 at 72 h [1] | IC50 (AsPC1) | IC50 (SW1990) | % scavenging (DPPH) ([2]; 100 μg/mL, 45 min incubation, absorbance at 517 nm, triplicate) | IC50 ([2]; read-out: IC50 (DPPH radical scavenging), DPPH method) |
| --- | --- | --- | --- | --- | --- |
| Nc1ccn([C@@H]2O[C@H](CO)[C@@H](O)C2(F)F)c(=O)n1 [gemcitabine] | 54.17 ± 0.2 µM | 39.3 ± 4.44 µM | 35.1 ± 1.78 µM | – | – |
| O=C1O[C@H]([C@@H](O)CO)C(O)=C1O [AA, ascorbic acid] | – | – | – | 88.75 ± 0.89% | 170 µM |
